According to ChEMBL document CHEMBL3272093, “Antibacterial halogenoacetyl derivatives of amino acids and simple peptides” (1977):
In brackets after ≈: the same amount, converted by molar mass. Activity calls are given as the source filed them. The calls are words filed in the database; no cut-off is given here.

test system: Salmonella enterica subsp. enterica serovar Typhimurium; test: Inhibition of Salmonella typhimurium DD-carboxypeptidase using UDP-N-acetylmuramyl-L-alanyl-meso-diaminopimeloyl-D-alanyl-D-alanine as substrate at 10 to 100 ug/ml
Procedure, shortened: (§1)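 Enzymes tested for release of D-alanine, measured with D-amino acid oxidase. Compounds assayed at 10 and 100 μg/mL. Substrates: Ac2-L-Lys-D-Ala-D-Ala for the Streptomyces R61 enzyme; UDP-N-acetylmuramyl-L-alanyl-meso-diaminopimeloyl-D-alanyl-D-alanine for the B. stearothermophilus and S. typhimurium enzymes.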

| Compound | inhibition |
| --- | --- |
| CC(C)(C)OC(=O)CCCCNC(=O)[C@H](CCCCN1C(=O)c2ccccc2C1=O)NC(=O)CI.O | inactive |
| C[C@@H](NC(=O)[C@@H](C)NC(=O)CBr)C(=O)O | inactive |
| O=C(O)CCCCNC(=O)CI | inactive |
| C[C@@H](NC(=O)[C@@H](C)NC(=O)[C@H](CCCCN1C(=O)c2ccccc2C1=O)NC(=O)CI)C(=O)O | inactive |

Now from value to compound:

| inhibition | Compound |
| --- | --- |
| inactive | C[C@@H](NC(=O)[C@H](CCCCNC(=O)OC(C)(C)C)NC(=O)CBr)C(=O)N[C@H](C)C(=O)OC(C)(C)C |
| inactive | C[C@@H](NC(=O)[C@@H](C)NC(=O)[C@H](CCCCN1C(=O)CCC1=O)NC(=O)CI)C(=O)O |
| inactive | C[C@@H](NC(=O)[C@H](CCCCN1C(=O)c2ccccc2C1=O)NC(=O)CI)C(=O)N[C@H](C)C(=O)OC(C)(C)C |
| inactive | C[C@@H](NC(=O)CI)C(=O)N[C@H](CCC(=O)OC(C)(C)C)C(=O)OC(C)(C)C |
| inactive | CC(C)(C)OC(=O)CCCCNC(=O)CI |

test system: Staphylococcus aureus; test: Antibacterial activity against Staphylococcus aureus assessed as inhibition of growth after 18 hrs by broth culture method; type: functional
Procedure, shortened: (§2)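 Broth dilution in 0.5 mL Sensitivity Test Broth, inoculated with 0.2 mL of a 10^-4 dilution of an 18-h broth culture. MIC read after 18-h incubation as the lowest concentration preventing growth.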

| Compound | MIC |
| --- | --- |
| CC(C)(C)OC(=O)CCCCNC(=O)[C@H](CCCCN1C(=O)c2ccccc2C1=O)NC(=O)CI.O | > 500 µg/mL |
| C[C@@H](NC(=O)[C@@H](C)NC(=O)CBr)C(=O)O | 500 µg/mL (≈ 1780 µM) |
| O=C(O)CCCCNC(=O)CI | 125 µg/mL (≈ 438 µM) |
| C[C@@H](NC(=O)[C@@H](C)NC(=O)[C@H](CCCCN1C(=O)c2ccccc2C1=O)NC(=O)CI)C(=O)O | 500 µg/mL (≈ 853 µM) |

More lines, in order of falling MIC, values ahead:

| MIC | Compound |
| --- | --- |
| 500 µg/mL (≈ 884 µM) | C[C@@H](NC(=O)[C@H](CCCCNC(=O)OC(C)(C)C)NC(=O)CBr)C(=O)N[C@H](C)C(=O)OC(C)(C)C |
| 500 µg/mL (≈ 929 µM) | C[C@@H](NC(=O)[C@@H](C)NC(=O)[C@H](CCCCN1C(=O)CCC1=O)NC(=O)CI)C(=O)O |
| 62 µg/mL (≈ 96.5 µM) | C[C@@H](NC(=O)[C@H](CCCCN1C(=O)c2ccccc2C1=O)NC(=O)CI)C(=O)N[C@H](C)C(=O)OC(C)(C)C |
| 31 µg/mL (≈ 62.2 µM) | C[C@@H](NC(=O)CI)C(=O)N[C@H](CCC(=O)OC(C)(C)C)C(=O)OC(C)(C)C |
| 7.5 µg/mL (≈ 22 µM) | CC(C)(C)OC(=O)CCCCNC(=O)CI |

target: T1, D-alanyl-D-alanine carboxypeptidase DacA (Geobacillus stearothermophilus) (UniProt Q05523); test: Inhibition of Bacillus stearothermophilus DD-carboxypeptidase using UDP-N-acetylmuramyl-L-alanyl-meso-diaminopimeloyl-D-alanyl-D-alanine as substrate at 10 to 100 ug/ml; procedure, shortened: as §1
T1 sequence (whole entry): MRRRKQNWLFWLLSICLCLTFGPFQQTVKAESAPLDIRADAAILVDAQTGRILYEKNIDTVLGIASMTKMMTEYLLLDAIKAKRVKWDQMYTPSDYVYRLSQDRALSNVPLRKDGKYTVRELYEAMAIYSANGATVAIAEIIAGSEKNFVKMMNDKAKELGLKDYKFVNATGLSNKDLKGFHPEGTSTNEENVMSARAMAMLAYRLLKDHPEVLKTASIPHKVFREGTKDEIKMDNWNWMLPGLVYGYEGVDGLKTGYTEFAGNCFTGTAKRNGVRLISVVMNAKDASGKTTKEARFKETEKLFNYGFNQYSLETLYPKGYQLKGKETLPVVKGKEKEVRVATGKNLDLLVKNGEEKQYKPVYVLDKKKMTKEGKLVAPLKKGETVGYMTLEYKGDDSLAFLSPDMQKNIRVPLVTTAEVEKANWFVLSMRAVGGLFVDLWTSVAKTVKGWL

| Compound | inhibition |
| --- | --- |
| CC(C)(C)OC(=O)CCCCNC(=O)[C@H](CCCCN1C(=O)c2ccccc2C1=O)NC(=O)CI.O | inactive |
| C[C@@H](NC(=O)[C@@H](C)NC(=O)CBr)C(=O)O | inactive |
| O=C(O)CCCCNC(=O)CI | inactive |
| C[C@@H](NC(=O)[C@@H](C)NC(=O)[C@H](CCCCN1C(=O)c2ccccc2C1=O)NC(=O)CI)C(=O)O | inactive |

Now from value to compound:

| inhibition | Compound |
| --- | --- |
| inactive | C[C@@H](NC(=O)[C@H](CCCCNC(=O)OC(C)(C)C)NC(=O)CBr)C(=O)N[C@H](C)C(=O)OC(C)(C)C |
| inactive | C[C@@H](NC(=O)[C@@H](C)NC(=O)[C@H](CCCCN1C(=O)CCC1=O)NC(=O)CI)C(=O)O |
| inactive | C[C@@H](NC(=O)[C@H](CCCCN1C(=O)c2ccccc2C1=O)NC(=O)CI)C(=O)N[C@H](C)C(=O)OC(C)(C)C |
| inactive | C[C@@H](NC(=O)CI)C(=O)N[C@H](CCC(=O)OC(C)(C)C)C(=O)OC(C)(C)C |
| inactive | CC(C)(C)OC(=O)CCCCNC(=O)CI |

target: D-alanyl-D-alanine carboxypeptidase (Streptomyces sp. R61) (UniProt P15555); test: Inhibition of Streptomyces R61 DD-carboxypeptidase using Ac2-L-Lys-D-Ala-D-Ala as substrate at 10 to 100 ug/ml; procedure, shortened: as §1
Sequence (P15555 whole entry): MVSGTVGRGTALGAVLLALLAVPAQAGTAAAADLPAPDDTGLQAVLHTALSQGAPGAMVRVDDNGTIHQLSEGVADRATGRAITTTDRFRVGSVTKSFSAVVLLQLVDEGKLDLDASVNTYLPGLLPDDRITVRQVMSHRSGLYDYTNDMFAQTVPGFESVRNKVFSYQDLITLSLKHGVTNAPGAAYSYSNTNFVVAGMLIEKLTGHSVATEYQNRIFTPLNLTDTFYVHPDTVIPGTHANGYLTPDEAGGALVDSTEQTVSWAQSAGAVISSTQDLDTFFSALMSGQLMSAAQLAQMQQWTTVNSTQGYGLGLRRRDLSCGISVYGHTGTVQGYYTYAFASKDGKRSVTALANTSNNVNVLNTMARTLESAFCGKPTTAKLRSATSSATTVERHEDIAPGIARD

| Compound | inhibition |
| --- | --- |
| CC(C)(C)OC(=O)CCCCNC(=O)[C@H](CCCCN1C(=O)c2ccccc2C1=O)NC(=O)CI.O | inactive |
| C[C@@H](NC(=O)[C@@H](C)NC(=O)CBr)C(=O)O | inactive |
| O=C(O)CCCCNC(=O)CI | inactive |
| C[C@@H](NC(=O)[C@@H](C)NC(=O)[C@H](CCCCN1C(=O)c2ccccc2C1=O)NC(=O)CI)C(=O)O | inactive |

More lines, now with the values ahead:

| inhibition | Compound |
| --- | --- |
| inactive | C[C@@H](NC(=O)[C@H](CCCCNC(=O)OC(C)(C)C)NC(=O)CBr)C(=O)N[C@H](C)C(=O)OC(C)(C)C |
| inactive | C[C@@H](NC(=O)[C@@H](C)NC(=O)[C@H](CCCCN1C(=O)CCC1=O)NC(=O)CI)C(=O)O |
| inactive | C[C@@H](NC(=O)[C@H](CCCCN1C(=O)c2ccccc2C1=O)NC(=O)CI)C(=O)N[C@H](C)C(=O)OC(C)(C)C |
| inactive | C[C@@H](NC(=O)CI)C(=O)N[C@H](CCC(=O)OC(C)(C)C)C(=O)OC(C)(C)C |
| inactive | CC(C)(C)OC(=O)CCCCNC(=O)CI |

test system: Escherichia coli; test: Antibacterial activity against Escherichia coli assessed as inhibition of growth after 18 hrs by broth culture method; type: functional; procedure, shortened: as §2

| Compound | MIC |
| --- | --- |
| CC(C)(C)OC(=O)CCCCNC(=O)[C@H](CCCCN1C(=O)c2ccccc2C1=O)NC(=O)CI.O | > 500 µg/mL |
| C[C@@H](NC(=O)[C@@H](C)NC(=O)CBr)C(=O)O | > 500 µg/mL |
| O=C(O)CCCCNC(=O)CI | 500 µg/mL (≈ 1750 µM) |
| C[C@@H](NC(=O)[C@@H](C)NC(=O)[C@H](CCCCN1C(=O)c2ccccc2C1=O)NC(=O)CI)C(=O)O | > 500 µg/mL |

Now from value to compound:

| MIC | Compound |
| --- | --- |
| 500 µg/mL (≈ 884 µM) | C[C@@H](NC(=O)[C@H](CCCCNC(=O)OC(C)(C)C)NC(=O)CBr)C(=O)N[C@H](C)C(=O)OC(C)(C)C |
| > 500 µg/mL | C[C@@H](NC(=O)[C@@H](C)NC(=O)[C@H](CCCCN1C(=O)CCC1=O)NC(=O)CI)C(=O)O |
| > 500 µg/mL | C[C@@H](NC(=O)[C@H](CCCCN1C(=O)c2ccccc2C1=O)NC(=O)CI)C(=O)N[C@H](C)C(=O)OC(C)(C)C |
| > 500 µg/mL | C[C@@H](NC(=O)CI)C(=O)N[C@H](CCC(=O)OC(C)(C)C)C(=O)OC(C)(C)C |
| 500 µg/mL (≈ 1470 µM) | CC(C)(C)OC(=O)CCCCNC(=O)CI |
